# Experimental data: PubChem BioAssay
# The source made the active and inactive calls.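 Rule for the calls, unless noted: active = inhibition above 20% together with a positive visual image hit; inconclusive = visual image hit but inhibition not above 20%; inactive = no visual image hit.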
# Tests used:
# [1] = inhibitors of TNFa-induced NFkB p65 translocation, primary screen, imaging, HUVEC, MLSMR starter and 10KST1 sets (AID 438); conditions: HUVEC TNFa-induced p65 nuclear translocation; cell count: measured here: nuclei count (cytotoxicity indicator), at 2.08 µM; inhibition: at 2 µM, stronger effect = higher value, 0% TNFa-plus-vehicle, 100% no-TNFa wells;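 note: compound added about 3h40 before a 20 min TNFalpha stimulation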;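 for inhibition: signal is the nuclear over cytoplasmic p65 intensity ratio per well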
# [2] = reduction of polyQ htt aggregates in cells – imaging, exon1htt(103Q)mCFP cells, high-content imaging, primary screen (AID 483;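 active = visual image review flags a hit and inhibition of aggregation exceeds 20%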;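 note: compound exposure lasted 3 days before fixation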;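 for nuclei count: percent of the per-plate median nuclei count of sample wells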); conditions: exon1htt(103Q)mCFP cell line, aggregate imaging, at 2 µM; inhibition of aggregation: stronger effect = higher value; nuclei count: measured here: cell count, toxicity
# [3] = endothelial E-selectin expression blockers – imaging, HUVEC, immunofluorescence, MLSMR starter and 10KST1 sets, primary screen (AID 487;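 active = visually confirmed hit in the image check and inhibition above 20%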;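 for inhibition: signal is fraction of cell area covered by stained E-selectin grains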;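 for nuclei count: 100% = median nuclei count of all wells on the same plate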); conditions: HUVEC TNFalpha-induced E-selectin immunofluorescence imaging, at 2 µM; inhibition: stronger effect = higher value; nuclei count: measured here: cell number, toxicity
# [4] = target: Voltage-gated potassium channel subunit beta-2 (Rattus norvegicus) (UniProt P62483); experiment: inhibitors of rat Kvbeta2 reductase activity – biochemical, NADPH fluorescence, primary screen (AID 622;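 active = fluorescence slope higher than the sample average by over 3 SD, cut at about -0.22 in these data, passing the limit was not always enough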;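 note: slope of raw intensity against log time taken from 70 to 1610 s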); conditions: recombinant KvBeta, 4-cyanobenzaldehyde reduction, at 10 µM, stronger effect = higher value
# [5] = target: Voltage-gated potassium channel subunit beta-2 (Rattus norvegicus) (UniProt P62483); experiment: enhancers of rat Kvbeta2 NADPH turnover – biochemical, NADPH fluorescence, primary screen (AID 623;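 active = NADPH fluorescence slope more negative than the mean of all samples by about 3 SD, 99.7% confidence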;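 note: fluorescence intensity change per second fitted from 20 to 320 s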); conditions: Recombinant KvBeta, NADPH fluorescence decrease slope, 10 min; at 10 µM; stronger effect = lower value
# [6] = target: Muscarinic acetylcholine receptor M4 (Homo sapiens) (UniProt P08173); experiment: M4-linked GIRK flux change, two-sided – cell-based, HEK293 M4/GIRK, thallium flux, BTC-AM, M4 allosteric agonist project, primary screen (AID 625;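 active = fluorescence slope after compound addition differing from the mean of all tested samples at 99.7% confidence, mostly higher but some lower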;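 note: thallium influx through GIRK channels coupled to M4 in HEK293 cells with BTC-AM dye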); conditions: at 10 µM, actives lie on both sides
# Method in brief: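 Material: HEK293 cells with M4 receptor and GIRK channels; Times: cells overnight at 37 °C, BTC-AM loading 1 h, reads 2 min total; Technique: kinetic BTC-AM fluorescence sampled at 1 Hz, 10 s pre-addition baseline; Read-out basis: slope over 15–24 s of trace normalized to starting intensity; Controls: carbachol positive, DMSO negative.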
# [7] = blockers of RIG-like receptor reporter activation – cell-based, Sendai virus stimulus, luciferase, 10K MLSCN set, TLR/RLR signaling modifier project, primary screen (AID 602276;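 active = inhibition at or above 50% at 10 µM; inactive = inhibition below 50%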;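 note: firefly luciferase from ISG56 promoter only with Renilla not read in this screen; 0% = Sendai virus plus DMSO and 100% = medium plus DMSO without virus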); conditions: HEK293 RL24 IRF3 luciferase reporter, at 10 µM, stronger effect = higher value
# [8] = TLR3 IRF3 reporter activation blockers – cell-based, poly I:C stimulus, luciferase, 10K MLSCN set, primary screen (AID 602277;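 active = inhibition of the reporter signal at or above 50%; inactive = inhibition below 50%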); conditions: HEK293-TLR3 RL24 IRF3 luciferase reporter, at 10 µM, stronger effect = higher value
# Muscarinic acetylcholine receptor M4 (Homo sapiens), sequence (P08173 whole entry, looked up): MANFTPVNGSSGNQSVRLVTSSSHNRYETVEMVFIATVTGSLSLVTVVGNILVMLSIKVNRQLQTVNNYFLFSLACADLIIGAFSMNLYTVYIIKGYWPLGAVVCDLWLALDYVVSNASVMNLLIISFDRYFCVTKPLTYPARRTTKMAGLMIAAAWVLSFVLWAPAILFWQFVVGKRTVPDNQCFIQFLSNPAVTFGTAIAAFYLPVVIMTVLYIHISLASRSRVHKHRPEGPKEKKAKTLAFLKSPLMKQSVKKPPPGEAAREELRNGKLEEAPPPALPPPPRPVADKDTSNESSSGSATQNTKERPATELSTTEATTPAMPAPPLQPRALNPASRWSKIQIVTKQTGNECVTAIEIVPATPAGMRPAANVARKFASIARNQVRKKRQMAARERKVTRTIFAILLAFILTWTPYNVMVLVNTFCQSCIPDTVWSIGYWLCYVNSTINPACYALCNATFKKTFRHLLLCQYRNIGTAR
# Voltage-gated potassium channel subunit beta-2 (Rattus norvegicus), sequence (P62483 whole entry, looked up): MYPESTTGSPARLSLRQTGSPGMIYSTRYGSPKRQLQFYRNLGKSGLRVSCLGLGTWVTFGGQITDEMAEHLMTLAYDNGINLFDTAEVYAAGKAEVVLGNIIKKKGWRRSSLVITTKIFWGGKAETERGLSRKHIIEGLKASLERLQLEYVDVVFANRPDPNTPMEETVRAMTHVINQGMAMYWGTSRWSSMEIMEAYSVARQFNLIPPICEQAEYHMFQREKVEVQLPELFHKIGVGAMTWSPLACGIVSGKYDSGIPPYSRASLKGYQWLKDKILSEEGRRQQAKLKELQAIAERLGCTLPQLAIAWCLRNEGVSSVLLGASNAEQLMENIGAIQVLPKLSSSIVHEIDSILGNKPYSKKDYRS
Compound,cell count [1],inhibition [1],inhibition of aggregation [2],nuclei count [2] [%],inhibition [3],nuclei count [3] [%],fluorescence slope [4],NADPH fluorescence slope [5],fluorescence slope [6],inhibition [7],inhibition [8]
Cc1ccc(NC(=O)Nc2ccc3c(c2)N(C)C(=O)CS3)nc1,562,-6.9% (inactive),-30.5% (inactive),123,-45% (inactive),116,-0.395 (inactive),6.1e-05 (inactive),0.00547 (inactive),7.37% (inactive),0.72% (inactive)
COc1ccccc1-c1ccc(Nc2cccc(C(C)=O)c2)nn1,319,-11.3% (inactive),-0.2% (inactive),74.7,0.3% (inactive),103,-0.576 (inactive),-6e-05 (inactive),0.00562 (inactive),12.1% (inactive),-36.2% (inactive)
O=C(OCC(=O)c1c[nH]c2ccccc12)C1=COCCO1,579,-6.9% (inactive),-9.2% (inactive),100,-1% (inactive),69.3,-0.271 (inactive),-5.8e-05 (inactive),0.00653 (inactive),-19.9% (inactive),-100% (inactive)
COc1cccc2cc(C(=O)N3CCN(C45CC6CC(CC(C6)C4)C5)CC3)c(=O)oc12,213,9.1% (inactive),17.3% (inactive),71.5,43.8% (inactive),85.2,-0.443 (inactive),2.5e-05 (inactive),0.00456 (inactive),5.81% (inactive),21.6% (inactive)
CCCCn1c(SCC(=O)c2ccc3c(c2)OCCO3)nnc1-c1ccco1,528,-12.7% (inactive),-5.2% (inactive),108,15.4% (inactive),110,-0.483 (inactive),0.00011 (inactive),0.00599 (inactive),6.03% (inactive),12.4% (inactive)
c1nc(NCC2CCCO2)c2[nH]cnc2n1 (stereo unspecified),349,-12.5% (inactive),12.3% (inactive),90.8,-27.3% (inactive),118,-0.483 (inactive),1.9e-05 (inactive),0.00434 (inactive),13.9% (inactive),16.7% (inactive)
COc1c2ccoc2nc2c(OC)c(OCC(O)C(C)(C)O)ccc12 (stereo unspecified),411,-1.6% (inactive),-14.6% (inactive),101,-62.9% (inactive),138,-0.11 (inactive),-1.8e-05 (inactive),0.00374 (inactive),15.7% (inactive),7.86% (inactive)
Cc1ccc(S(=O)(=O)N2CCCC2C(=O)OCc2ccco2)cc1 (stereo unspecified),411,-8.4% (inactive),-7.8% (inactive),99,-0.1% (inactive),102,-0.499 (inactive),-4e-05 (inactive),0.005 (inactive),-9.42% (inactive),-8.59% (inactive)
Cc1[nH]n2c(=O)cc(Cc3ccccc3)nc2c1C#N,786,-6.7% (inactive),8.8% (inactive),106,-15.8% (inactive),100,-0.538 (inactive),-3.6e-05 (inactive),0.00532 (inactive),15.1% (inactive),22% (inactive)
COCCn1c(SCC(=O)Nc2nnc(C)s2)nnc1-c1c[nH]c2ccccc12,518,7.1% (inactive),-15.6% (inactive),114,-37.4% (inactive),113,-0.505 (inactive),-0.00026 (inactive),0.00466 (inactive),5.93% (inactive),14.2% (inactive)
Cc1cc2ncc(C(=O)Nc3ccccc3)c(C)n2n1,376,4.2% (inactive),-9.1% (inactive),101,27.5% (inactive),93.8,-0.54 (inactive),-1.5e-05 (inactive),0.00501 (inactive),1.55% (inactive),-14.2% (inactive)
CCOC(=O)/C=C(\C)Sc1cc(=O)oc2ccccc12,571,18.4% (inactive),-8.4% (inactive),93.3,-103% (inactive),126,-0.549 (inactive),-6e-05 (inactive),0.00418 (inactive),25.8% (inactive),47.5% (inactive)
CCCOc1cc(C)c(S(=O)(=O)N2CCN(C)CC2)cc1C,443,10.6% (inactive),12.8% (inactive),100,-11.9% (inactive),96.1,-0.57 (inactive),-3.7e-05 (inactive),0.00349 (inactive),7.65% (inactive),10.4% (inactive)
CCOc1ccc(N2CC(C(=O)Nc3ccc(F)cc3F)CC2=O)cc1 (stereo unspecified),847,10.1% (inactive),7.4% (inactive),92.8,-3.5% (inactive),99.9,-0.587 (inactive),2.2e-05 (inactive),0.00677 (inactive),6.56% (inactive),26.2% (inactive)
COc1ccc(CNC(=O)c2cc(-c3ccc(OC)c(OC)c3)on2)cc1,383,-7.2% (inactive),2% (inactive),104,21.5% (inactive),110,-0.206 (inactive),-1.8e-05 (inactive),0.00919 (inactive),15.2% (inactive),-6.13% (inactive)
Cc1ccccc1NC(=O)c1c(F)c(F)c(F)c(F)c1F,490,-6% (inactive),-11.8% (inactive),98.6,-102% (inactive),135,-0.565 (inactive),-8.2e-05 (inactive),0.00407 (inactive),12.8% (inactive),11.6% (inactive)
COC(=O)c1cccc(S(=O)(=O)N2CCN(c3nc4ccccc4s3)CC2)c1,299,-5% (inactive),6.2% (inactive),96.3,-24.1% (inactive),80.7,-0.539 (inactive),1.2e-05 (inactive),0.00622 (inactive),1.3% (inactive),8.61% (inactive)
Cc1nc2sc3c(c2c(=O)o1)CCC3,619,2.1% (inactive),-0.2% (inactive),108,0.3% (inactive),93.8,-0.511 (inactive),-0.000121 (inactive),0.00356 (inactive),16.2% (inactive),22.8% (inactive)
COc1ccc(CCNS(=O)(=O)c2ccc(C(=O)NCc3ccco3)cc2)cc1OC,355,-13.1% (inactive),7.4% (inactive),94.7,-35.9% (inactive),66.4,-0.579 (inactive),2.6e-05 (inactive),0.00625 (inactive),-8.15% (inactive),-15.3% (inactive)
Cc1cccc(CS(=O)(=O)Cc2ccc(C(=O)NCC3CCCO3)o2)c1 (stereo unspecified),450,4.5% (inactive),13.6% (inactive),99.3,-36.2% (inactive),112,-0.582 (inactive),9.9e-06 (inactive),0.00601 (inactive),-2% (inactive),8.02% (inactive)
COc1ccccc1C(=O)n1nc(-c2ccccc2)nc1N,354,-3.3% (inactive),9.7% (inactive),101,-55.5% (inactive),119,-0.619 (inactive),-2.9e-05 (inactive),0.00374 (inactive),15.7% (inactive),11.1% (inactive)
CCOc1ccc(-n2cc(C(=O)Nc3cccc(C)n3)c3cc(OC)c(OC)cc3c2=O)cc1,395,5.1% (inactive),20.8% (inactive),82.4,-8% (inactive),94,-0.414 (inactive),-0.000102 (inactive),0.0107 (inactive),13.3% (inactive),25.9% (inactive)
CCCc1nc2ccccc2c2nc(N)nn12,435,7.7% (inactive),13.1% (inactive),82.1,21.4% (inactive),101,-0.458 (inactive),3.4e-05 (inactive),0.00513 (inactive),13.7% (inactive),12.1% (inactive)
CCCCc1ccc(NC(=O)c2c(C)noc2C)cc1,451,-2.5% (inactive),0.1% (inactive),109,47.3% (inactive),95.2,-0.563 (inactive),-0.000106 (inactive),0.00365 (inactive),-8.01% (inactive),-38.5% (inactive)
Clc1ccc(SCCn2ccnc2)cc1,481,10.1% (inactive),-7.9% (inactive),104,-245% (inactive),137,-0.325 (inactive),-2.6e-05 (inactive),0.00636 (inactive),2.29% (inactive),5.02% (inactive)
Cc1ccc(S(=O)(=O)NCC2CCC(C(=O)NCCCN3CCOCC3)CC2)cc1 (stereo unspecified),305,1.9% (inactive),26.8% (inactive),80.7,-24.4% (inactive),112,-0.564 (inactive),-0.000104 (inactive),0.00513 (inactive),13% (inactive),22.2% (inactive)
